Results from different studies.
Compare with care: the assays were run in different laboratories. Converted amounts (≈) assume the structure as drawn.
Observed: microbial growth

CC[C@H]1OC(=O)[C@H](C)[C@@H](O[C@H]2C[C@@](C)(OC)[C@@H](O)[C@H](C)O2)[C@H](C)[C@@H](O[C@@H]2O[C@H](C)C[C@H](N(C)C)[C@H]2O)[C@](C)(O)C[C@@H](C)CN(C)[C@H](C)[C@@H](O)[C@]1(C)O
MIC (Enterobacter cloacae; broth dilution; ATCC13047): 4 µg/mL (≈ 5.34 µM)

Cc1cc(Nc2nnc(-c3n[nH]c4ccc(C)cc34)s2)cc([N+](=O)[O-])c1
MIC (Serratia marcescens; ATCC8100): 198 µg/mL (≈ 540 µM)

Cc1ccc(N=Nc2c(N)nn3c(-c4ccc(C)cc4)cc(-c4ccc(OCc5ccccc5)cc4)nc23)cc1
MIC (Enterobacter cloacae; ATCC23355): 15.6 µg/mL (≈ 29.7 µM)

Cc1ccc2[nH]nc(-c3nnc(Nc4ccc(Cl)c(Br)c4)s3)c2c1
MIC (Serratia marcescens; ATCC8100): 270 µg/mL (≈ 641 µM)

C[C@@H](O)[C@H]1C(=O)N2C(C(=O)O)=C(S[C@@H]3CN[C@H](C(=O)N(C)C)C3)[C@H](C)[C@H]12
MIC (Enterobacter cloacae; broth dilution; ATCC13047): 0.125 µg/mL (≈ 0.326 µM)

Cc1ccc(N=Nc2c(N)nn3c(-c4ccc(Cl)cc4Cl)cc(-c4ccc(OCc5ccccc5)cc4)nc23)cc1
MIC (Enterobacter cloacae; ATCC23355): 31.3 µg/mL (≈ 54 µM)

C[C@@H](O)[C@H]1C(=O)N2C(C(=O)O)=C(SCCN=CN)C[C@H]12
MIC (Enterobacter cloacae; broth dilution; ATCC13047): 2 µg/mL (≈ 6.68 µM)

COc1ccc(N=Nc2c(N)nn3c(-c4ccc(Cl)cc4Cl)cc(-c4ccc(OCc5ccccc5)cc4)nc23)cc1
MIC (Enterobacter cloacae; ATCC23355): 62.5 µg/mL (≈ 105 µM)

Cc1ccc2[nH]nc(-c3nnc(Nc4ccc(F)cc4Cl)s3)c2c1
MIC (Serratia marcescens; ATCC8100): 85.2 µg/mL (≈ 237 µM)

CCCCCCC#Cc1cncc(-c2nnc(SCc3ccc([N+](=O)[O-])cc3)n2CCCN)c1
MIC (Enterobacter cloacae; broth dilution; DSM30054): > 64 µg/mL

Cc1ccc2[nH]nc(-c3nnc(Nc4ccc(C)c(C)c4)s3)c2c1
MIC (Serratia marcescens; ATCC8100): 123 µg/mL (≈ 366 µM)

COc1ccc(N=Nc2c(N)nn3c(-c4ccco4)cc(-c4ccc(OCc5ccccc5)cc4)nc23)cc1
MIC (Enterobacter cloacae; ATCC23355): 7.81 µg/mL (≈ 15.1 µM)

CCCCCCC#Cc1cncc(-c2nnc(SCc3cc([N+](=O)[O-])cc([N+](=O)[O-])c3)n2C2CCNCC2)c1
MIC (Enterobacter cloacae; broth dilution; DSM30054): > 64 µg/mL

CC1(C)S[C@@H]2[C@H](NC(=O)[C@H](N)c3ccc(O)cc3)C(=O)N2[C@H]1C(=O)O
MIC (Enterobacter cloacae; broth dilution; ATCC13047): > 64 µg/mL

Cc1ccc2[nH]nc(-c3nnc(Nc4cc(Cl)cc(Br)c4)s3)c2c1
MIC (Serratia marcescens; ATCC8100): 250 µg/mL (≈ 595 µM)

CCCCCCC#Cc1cncc(-c2nnc(SCc3ccc([N+](=O)[O-])o3)n2CCCN)c1
MIC (Enterobacter cloacae; broth dilution; DSM30054): > 64 µg/mL
